{"data": "Results from different studies", "note": "Each line is one published result; the experiments were not run side by side."}
{"SMILES": "Cc1[nH]c(C)c(S(=O)(=O)Nc2ccc(S(F)(F)(F)(F)F)cc2)c1C(=O)N1CCC(F)(F)C1", "test system": "mouse, plasma", "setting": "intraperitoneal, 40 mg/kg", "quantity": "half-life", "value": "158 min"}
{"SMILES": "CC(C)CC(=O)OC[C@H]1O[C@@](C#N)(c2ccc3c(N)ncnn23)[C@H](O)[C@@H]1O", "assay": "metabolic stability", "test system": "dog, hepatocytes", "setting": "5 µM", "quantity": "hepatocyte CLint", "value": "> 318 µL/min/10⁶ cells"}
{"SMILES": "CC(C)=CCC[C@](C)(O[C@@H]1O[C@H](CO)[C@@H](O)[C@H](O)[C@H]1O)[C@H]1CC[C@]2(C)[C@@H]1[C@H](O)C[C@@H]1[C@@]3(C)CC[C@H](O)C(C)(C)[C@@H]3CC[C@]12C", "test system": "mouse, plasma", "setting": "oral, 10 mg/kg", "quantity": "half-life", "value": "840 min"}
{"SMILES": "CN(C)C1(CNC(=O)c2ccc3c(c2)CCN3C(=O)c2ccccc2)CCOCC1", "test system": "male C57BL/6 mouse, brain", "setting": "intraperitoneal, 50 mg/kg, 2 h", "quantity": "concentration", "value": "39 ng/g"}
{"SMILES": "CC(C)[C@]12O[C@H]1[C@@H]1O[C@]13[C@]1(O[C@H]1C[C@H]1C4=C(CC[C@@]13C)C(=O)OC4)[C@@H]2O", "test system": "SCID mouse, plasma", "setting": "intravenous, 0.6 mg/kg", "quantity": "half-life", "value": "9.6 min"}
{"SMILES": "CCOC(=O)c1c(NC(=O)CNC(C)C)sc2c1CCCCC2", "test system": "male mouse, brain", "setting": "intraperitoneal, 100 mg/kg, single dose", "quantity": "half-life", "value": "124 min"}
{"SMILES": "COc1cc(C(=O)c2nc(-c3cccc4[nH]ccc34)c[nH]2)cc(OC)c1OC", "test system": "male CD-1 mouse, plasma", "setting": "intraperitoneal, 15 mg/kg", "quantity": "half-life", "value": "57 min"}
{"SMILES": "Cc1ncsc1-c1ccc([C@H](CC(=O)NCCOCCOCCOCCOCCOCCC(=O)N2CCC(Nc3cc(C(=O)NC[C@H](O)CN4CCc5ccccc5C4)ncn3)CC2)NC(=O)[C@@H]2C[C@@H](O)CN2C(=O)[C@@H](NC(=O)C2(F)CC2)C(C)(C)C)cc1", "test system": "male Swiss mouse, plasma", "setting": "intraperitoneal, 50 mg/kg, 8 h, single dose", "quantity": "concentration", "value": "> 200 nM"}
